Measured values as given in ChEMBL document CHEMBL1158500, “Synthesis and biological evaluation of new potential inhibitors of N-acylethanolamine hydrolyzing acid amidase” (Bioorg Med Chem Lett, 2010).
Active and inactive are the calls of the source. No cut-off for these calls is given here.

How the values were obtained:
[1] = target: T1, N-acylethanolamine-hydrolyzing acid amidase (Homo sapiens) (UniProt Q02083); assay: Inhibition of human recombinant NAAA expressed in human HEK293 cells assessed as conversion of [1,2-14C]palmitoylethanolamine to [1,2-14C]ethanolamine at 50 uM by liquid scintillation counting; format: cell-based
T1 sequence (whole entry): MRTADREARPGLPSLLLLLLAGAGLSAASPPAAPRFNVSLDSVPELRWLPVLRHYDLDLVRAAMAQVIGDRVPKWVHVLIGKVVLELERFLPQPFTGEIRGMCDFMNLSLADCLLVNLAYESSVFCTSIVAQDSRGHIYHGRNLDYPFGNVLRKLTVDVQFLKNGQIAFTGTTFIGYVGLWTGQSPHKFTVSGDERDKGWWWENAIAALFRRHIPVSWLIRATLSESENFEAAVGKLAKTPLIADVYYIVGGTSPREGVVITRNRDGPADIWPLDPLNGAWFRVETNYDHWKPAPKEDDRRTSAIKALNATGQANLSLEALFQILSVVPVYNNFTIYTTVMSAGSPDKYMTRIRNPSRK

[2] = target: T2, N-acylethanolamine-hydrolyzing acid amidase (Homo sapiens, UniProt Q02083); assay: Inhibition of NAAA
T2 sequence (Q02083 whole entry): T1 sequence (whole entry)

[3] = target: T2, N-acylethanolamine-hydrolyzing acid amidase; assay: Inhibition of human recombinant NAAA expressed in human HEK293 cells assessed as conversion of [1,2-14C]palmitoylethanolamine to [1,2-14C]ethanolamine by liquid scintillation counting
[4] = target: T3, Fatty-acid amide hydrolase 1 (Homo sapiens) (UniProt O00519); assay: Inhibition of FAAH in human intact HEK293 assessed as anandamide level by LC-APCI-MS analysis; format: cell-based
T3 sequence (whole entry): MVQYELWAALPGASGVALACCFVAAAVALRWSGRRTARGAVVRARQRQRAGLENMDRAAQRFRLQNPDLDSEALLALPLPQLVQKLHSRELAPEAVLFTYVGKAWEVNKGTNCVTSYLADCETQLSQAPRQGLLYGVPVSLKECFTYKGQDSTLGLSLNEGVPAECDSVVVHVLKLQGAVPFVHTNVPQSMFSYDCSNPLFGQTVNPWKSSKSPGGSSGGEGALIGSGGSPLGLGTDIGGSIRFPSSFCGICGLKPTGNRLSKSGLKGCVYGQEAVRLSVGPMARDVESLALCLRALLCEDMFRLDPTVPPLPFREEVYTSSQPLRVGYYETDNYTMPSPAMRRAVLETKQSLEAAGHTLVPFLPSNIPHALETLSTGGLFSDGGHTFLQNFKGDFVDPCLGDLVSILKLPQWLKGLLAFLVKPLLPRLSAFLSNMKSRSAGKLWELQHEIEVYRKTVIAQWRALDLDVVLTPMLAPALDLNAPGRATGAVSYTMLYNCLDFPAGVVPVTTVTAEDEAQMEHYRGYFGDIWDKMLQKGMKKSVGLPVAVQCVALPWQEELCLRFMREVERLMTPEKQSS
Outline: (§1)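 Intact HEK-NAAA cells (HEK-293 stably overexpressing human NAAA) were treated. Cellular PEA, AEA, OEA and 2-arachidonoylglycerol were quantified by isotope-dilution liquid chromatography–mass spectrometry and expressed as pmol/mg lipid.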

[5] = target: T1, N-acylethanolamine-hydrolyzing acid amidase (Homo sapiens); assay: Competitive inhibition of human recombinant NAAA expressed in human HEK293 cells assessed as conversion of [1,2-14C]palmitoylethanolamine to [1,2-14C]ethanolamine by Lineweaver-Burke plot analysis; format: cell-based
[6] = target: Peroxisome proliferator-activated receptor (Homo sapiens) (UniProt P37231+Q07869+Q03181); assay: Inhibition of PPAR in intact human HEK293 cells assessed as N-oleoylethanolamine level by LC-APCI-MS analysis; format: cell-based; outline: as §1
[7] = target: T1, N-acylethanolamine-hydrolyzing acid amidase (Homo sapiens); assay: Inhibition of NAAH in human intact HEK293 assessed as N-palmitoylethanolamine level by LC-APCI-MS analysis; format: cell-based; outline: as §1
[8] = target: Cannabinoid receptor 2 (Homo sapiens) (UniProt P34972); assay: Displacement of [3H]CP-55940 from human recombinant CB2 receptor expressed in HEK293 cells up to 50 uM after 90 mins; format: cell-based
[9] = target: Cannabinoid receptor 1 (Homo sapiens) (UniProt P21554); assay: Inhibition of CB1 receptor in intact human HEK293 cells assessed as 2-arachidonoylglycerol level by LC-APCI-MS analysis; format: cell-based; outline: as §1
[10] = target: T3, Fatty-acid amide hydrolase 1 (Homo sapiens); assay: Inhibition of FAAH up to 50 uM
[11] = target: Transient receptor potential cation channel subfamily V member 1 (Homo sapiens) (UniProt Q8NER1); assay: Inhibition of human TRPV1 expressed in HEK293 cells up to 50 uM; format: cell-based
[12] = target: Cannabinoid receptor 1 (Homo sapiens) (UniProt P21554); assay: Displacement of [3H]CP-55940 from human recombinant CB1 receptor expressed in HEK293 cells up to 50 uM after 90 mins; format: cell-based

inhibition [1] | SMILES | also measured
inactive | CCCCCCCCCCCCCCCCOC(=O)NC1CCCCC1 | 
inactive | CCCCCCCCCCCCCCCCC(=O)OC1CCCCC1 | 
inactive | CCCCCCCCCCCCCCCCOC(=O)c1ccc(OC)cc1 | 
inactive | CCCCCCCCCCCCCCCC(=O)NN1CCN(c2ccc(Cl)cc2)CC1 | 
41% | CCCCCCCCCCCCCCCC(=O)OC1CCC1 | 
 | CCCCCCCCCCCCCCCCOC(=O)CC [HEXADECYLPROPIONATE] | IC50 [2]: 54 µM
inactive | CCCCCCCCCCCCCCCC(=O)NCCc1cc(OC)cc(OC)c1 | 
 | CCCCCCCCCCCCCCCNC(=O)c1ccccc1 | IC50 [2]: 8.3 µM
inactive | CCCCCCCCCCCCCCCC(=O)Oc1ccc(OC)cc1 | 
inactive | CCCCCCCCCCCCCCCC(=O)NN1CCN(c2ccc(C)c(C)c2)CC1 | 
 | CCCCCCCCCCCCCCCNC(=O)C1CCCCC1 [CYCLOHEXANECARBOXYLIC ACID PENTADECYLAMIDE] | IC50 [3]: 17 µM
inactive | CCCCCCCCCCCCCCCC(=O)NN1CCN(c2cc(C)ccc2C)CC1 | 
inactive | CCCCCCCCCCCCCCCC(=O)NC1CCN(Cc2ccccc2)CC1 | 
25% | CCCCCCCCCCCCCCC(=O)OC1CCCC1 | 
inactive | CCCCCCCCCCCCCCCCOC(=O)Nc1ccc(OC)cc1 | 
inactive | CCCCCCCCCCCCCCCCC(=O)OC1CCC1 | 

inhibition [1] | SMILES | also measured
15% | CCCCCCCCCCCCCCCC(=O)Nc1ccc([N+](=O)[O-])cc1 | 
 | CCCCCCCCCCCCCCCNC(=O)CCO | IC50 [2]: 32 µM
17% | CCCCCCCCCCCCCCCCOC(=O)C1CCCC1 | 
inactive | CCCCCCCCCCCCCCCCC(=O)OC1CCCC1 | 
4% | CCCCCCCCCCCCCCCCNC(=O)c1ccc([N+](=O)[O-])cc1 | 
inactive | CCCCCCCCCCCCCCCC(=O)Nc1ccc(OC)cc1 | 
inactive | CCCCCCCCCCCCCCCC(=O)NCCc1ccc(OC)cc1 | 
85% | CCCCCCCCCCCCCCCC(=O)OC1CCCC1 [CYCLOPENTYL PALMITATE] | Activity [4]: inactive; Activity [5]: Active; Activity [6]: inactive; Activity [7]: Active; IC50 [3]: 10 µM; Activity [8]: inactive; Activity [9]: inactive; Activity [10]: inactive; Activity [11]: inactive; Activity [12]: inactive
8% | CCCCCCCCCCCCCCCCNC(=O)C1CCCC1 | 
18% | CCCCCCCCCCCCCCCC(=O)OC1CCCCC1 | 
inactive | CCCCCCCCCCCCCCCC(=O)NN1CCN(c2ccc(F)cc2)CC1 | 
29% | CCCCCCCCCCCCCCC(=O)OC1CCC1 | 
inactive | CCCCCCCCCCCCCCCCNC(=O)c1ccc(OC)cc1 | 
26% | CCCCCCCCCCCCCCCCOC(=O)c1ccc([N+](=O)[O-])cc1 | 
28% | CCCCCCCCCCCCCCC(=O)OC1CCCCC1 | 
